Test results from PubChem BioAssay AID2341 (Sanford-Burnham Center for Chemical Genomics, 2010).
Active and inactive are the calls of the source.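 Rule for the calls: active = half-maximal potency under 10 µM when retested across doses; inactive = the rest.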

What follows are compounds tested against Cannabinoid receptor 1 (Homo sapiens) (UniProt P21554) (assay: CB1 receptor agonists, beta-arrestin translocation, SAR follow-up, imaging, U2OS cells, beta-arrestin-GFP, powder samples (AID 2341)).
Procedure, shortened: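 System: U2OS cells stably co-expressing human CB1 and β-arrestin-GFP | Buffer or medium: Serum-free MEM during compound exposure | Dosing: Ten-point series, 62 nM to 32 µM, 0.31% DMSO | Timing: 60 min compound treatment, 37 °C | Replication: Duplicate wells per dose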

Chain of Cannabinoid receptor 1 (Homo sapiens) (P21554 whole entry, looked up): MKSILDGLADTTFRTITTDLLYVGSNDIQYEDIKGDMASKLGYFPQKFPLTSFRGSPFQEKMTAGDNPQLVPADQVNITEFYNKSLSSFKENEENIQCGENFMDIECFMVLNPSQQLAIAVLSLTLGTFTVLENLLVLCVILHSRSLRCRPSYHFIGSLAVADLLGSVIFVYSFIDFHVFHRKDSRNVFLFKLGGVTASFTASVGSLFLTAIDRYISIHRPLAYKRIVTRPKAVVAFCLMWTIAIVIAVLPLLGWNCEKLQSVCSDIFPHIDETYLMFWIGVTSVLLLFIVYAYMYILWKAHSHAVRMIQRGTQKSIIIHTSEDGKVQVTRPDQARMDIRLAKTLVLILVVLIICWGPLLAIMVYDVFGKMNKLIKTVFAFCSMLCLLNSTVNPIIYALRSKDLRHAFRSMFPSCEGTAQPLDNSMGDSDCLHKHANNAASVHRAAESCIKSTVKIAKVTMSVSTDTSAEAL

Row | Compound | EC50
1 | COc1ccc(S(=O)(=O)N2CCOCC2)cc1NC(=O)c1cc2c(s1)CCCC2 | > 32 µM (inactive)
2 | COc1cc2c(cc1NC(=O)C(C)Sc1ccc(NC(C)=O)cc1)oc1ccccc12 (stereo unspecified) | > 32 µM (inactive)
3 | CN(C)S(=O)(=O)c1ccc(N2CCCC2)c(C(=O)N2CCN(c3ccc([N+](=O)[O-])cc3)CC2)c1 | > 32 µM (inactive)
4 | COc1ccc2cc(C)c3nnc(SCC(=O)Nc4nc(-c5ccc(F)cc5)cs4)n3c2c1 | > 32 µM (inactive)
5 | COc1cc2c(cc1NC(=O)CSc1ccccc1)oc1ccccc12 | > 32 µM (inactive)
6 | CCCN(CCC)Cc1c(C(=O)NN=C/C(C)=C\c2ccco2)nnn1-c1nonc1N | > 32 µM (inactive)
7 | C/C(C=NNC(=O)c1nnn(-c2nonc2N)c1CN1CCC(C)CC1)=C/c1ccccc1 | > 32 µM (inactive)
8 | O=C(CSc1nc2ccccc2s1)N1c2ccccc2Sc2ccc(Cl)cc21 | > 32 µM (inactive)
9 | CC(C)NS(=O)(=O)c1ccc(NC(=S)NC(=O)c2ccc(-c3ccccc3)cc2)cc1 | > 32 µM (inactive)
10 | CCCN(CCC)Cc1c(C(=O)NN=Cc2c[nH]c3ccccc23)nnn1-c1nonc1N | > 32 µM (inactive)
11 | CC(Sc1nc2cc(Cl)ccc2s1)C(=O)Nc1cccc(S(=O)(=O)N2CCOCC2)c1 (stereo unspecified) | > 32 µM (inactive)
12 | COc1ccccc1/C=C/C(=O)NC(=S)Nc1ccc(S(=O)(=O)N(C)c2ccccc2)cc1 | > 32 µM (inactive)
13 | CC(C)=CC(=O)Nc1ccc(OCc2ccccc2)cc1 | > 32 µM (inactive)
14 | Cc1occc1C(=O)Nc1ccc(OCc2ccccc2)cc1 | > 32 µM (inactive)
15 | C=CCN(CC=C)S(=O)(=O)c1ccc(NC(=S)NC(=O)c2ccc(-c3ccccc3)cc2)cc1 | > 32 µM (inactive)
16 | CC(C)Oc1ccc(S(=O)(=O)N2CCOCC2)cc1NC(=O)c1ccc(N2CCCC2=O)cc1 | > 32 µM (inactive)
17 | CCCN(CCC)Cc1c(C(=O)NN=C/C(C)=C\c2ccccc2)nnn1-c1nonc1N | > 32 µM (inactive)
18 | COc1ccc2c(c1)cc(C)c1nnc(SCC(=O)N(C)c3nc(-c4ccccc4)cs3)n12 | > 32 µM (inactive)
19 | O=C(CSc1nc2ccccc2s1)N1c2ccccc2Sc2ccc(C(F)(F)F)cc21 | > 32 µM (inactive)
20 | Cc1cccc(N2CCN(C(=O)c3cc(S(=O)(=O)N(C)C)ccc3N3CCCC3)CC2)c1C | > 32 µM (inactive)
21 | COc1ccc(-c2csc(NC(=O)CSc3nnc4c(C)cc5ccccc5n34)n2)cc1 | > 32 µM (inactive)
